ChEMBL document CHEMBL3124903, “Synthesis, docking and evaluation of antioxidant and antimicrobial activities of novel 1,2,4-triazolo[3,4-b][1,3,4]thiadiazol-6-yl)selenopheno[2,3-d]pyrimidines” (Eur J Med Chem, 2014)
≈ marks a conversion by molar mass, not a printed value.

How the values were obtained:
Format in all cases: functional
Candida albicans = assay: Antifungal activity against Candida albicans assessed as growth inhibition by NCCLS broth dilution assay
In short: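 Yeast susceptibility is tested by the NCCLS reference broth dilution method. MIC is read as the endpoint, and a DMSO vehicle control is included.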

Aspergillus flavus = assay: Antifungal activity against Aspergillus flavus assessed as growth inhibition by NCCLS broth dilution assay
[1] = Antioxidant activity assessed as H2O2 radical scavenging activity
[2] = system: Radical scavenging activity; assay: Antioxidant activity assessed as DPPH radical scavenging activity after 30 mins by spectrophotometric assay
In short: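 The compound is mixed with methanolic DPPH and incubated for 30 min at room temperature. Absorbance is read against a blank at 517 nm. Percent scavenging is taken from absorbance of a control with all reagents except the compound versus the sample. Runs are in triplicate, and IC50 is reported.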

[3] = Antioxidant activity assessed as NO radical scavenging activity after 150 mins by griess reagent method
Bacillus subtilis = assay: Antibacterial activity against Bacillus subtilis assessed as growth inhibition by microdilution broth susceptibility assay
Escherichia coli = assay: Antibacterial activity against Escherichia coli assessed as growth inhibition by microdilution broth susceptibility assay
Staphylococcus aureus = assay: Antibacterial activity against Staphylococcus aureus assessed as growth inhibition by microdilution broth susceptibility assay
Klebsiella pneumoniae = assay: Antibacterial activity against Klebsiella pneumoniae assessed as growth inhibition by microdilution broth susceptibility assay

Structure (SMILES)	MIC (Candida albicans) [µg/mL]	MIC (Aspergillus flavus) [µg/mL]	IC50 [1] [µg/mL]	IC50 [2] [µg/mL]	IC50 [3] [µg/mL]	MIC (Bacillus subtilis) [µg/mL]	MIC (Escherichia coli) [µg/mL]	MIC (Staphylococcus aureus) [µg/mL]	MIC (Klebsiella pneumoniae) [µg/mL]
OC(Cn1cncn1)(Cn1cncn1)c1ccc(F)cc1F [FLUCONAZOLE]	3.12 (≈ 10.2 µM)	3.12 (≈ 10.2 µM)							
O=C1O[C@H]([C@@H](O)CO)C(O)=C1O [ASCORBIC ACID]			15.24 (≈ 86.5 µM)	12.27 (≈ 69.7 µM)	14.62 (≈ 83 µM)				
Cc1c(-c2nn3c(-c4ccccc4)nnc3s2)[se]c2ncnc(Nc3ccc(Cl)cc3)c12	> 100	50 (≈ 95.6 µM)	17.03 (≈ 32.6 µM)	14.82 (≈ 28.3 µM)	18.41 (≈ 35.2 µM)	> 100	> 100	50	> 100
Cc1c(-c2nn3c(-c4ccc(O)cc4)nnc3s2)[se]c2ncnc(Nc3ccc(F)c(Cl)c3)c12	1.56 (≈ 2.8 µM)	1.56 (≈ 2.8 µM)	12.54 (≈ 22.5 µM)	9.46 (≈ 17 µM)	8.2 (≈ 14.7 µM)	3.12	3.12	3.12	3.12
Cc1c(-c2nn3c(-c4ccccc4)nnc3s2)[se]c2ncnc(Nc3ccc(F)c(Cl)c3)c12	25 (≈ 46.2 µM)	50 (≈ 92.4 µM)	22.92 (≈ 42.4 µM)	13.24 (≈ 24.5 µM)	20.27 (≈ 37.5 µM)	50	100	50	100
Cc1cc(C(C)(C)C)c(O)c(C(C)(C)C)c1 [BUTYLATED HYDROXYTOLUENE]			17.82 (≈ 80.9 µM)	16.53 (≈ 75 µM)	19.06 (≈ 86.5 µM)				
Cc1c(-c2nn3c(-c4ccc(O)cc4)nnc3s2)[se]c2ncnc(Nc3ccc(Cl)cc3)c12	1.56 (≈ 2.89 µM)	3.12 (≈ 5.79 µM)	15.38 (≈ 28.5 µM)	11.02 (≈ 20.4 µM)	13.72 (≈ 25.5 µM)	3.12	6.25	6.25	6.25
Cc1c(-c2nn3c(-c4ccc([N+](=O)[O-])cc4)nnc3s2)[se]c2ncnc(Nc3ccc(Cl)cc3)c12	> 100	> 100	48.31 (≈ 85.1 µM)	33.28 (≈ 58.6 µM)	46.92 (≈ 82.6 µM)	> 100	> 100	> 100	> 100
Cc1ccc(-c2nnc3sc(-c4[se]c5ncnc(Nc6ccc(F)c(Cl)c6)c5c4C)nn23)cc1	25 (≈ 45.1 µM)	12.5 (≈ 22.5 µM)	18.36 (≈ 33.1 µM)	12.86 (≈ 23.2 µM)	16.52 (≈ 29.8 µM)	12.5	12.5	6.25	12.5
Cc1c(-c2nn3c(-c4ccc([N+](=O)[O-])cc4)nnc3s2)[se]c2ncnc(Nc3ccc(F)c(Cl)c3)c12	> 100	> 100	36.42 (≈ 62.2 µM)	26.94 (≈ 46 µM)	30.17 (≈ 51.5 µM)	100	50	100	50
O=C(O)c1cn(C2CC2)c2cc(N3CCNCC3)c(F)cc2c1=O [CIPROFLOXACIN]						6.25			6.25
COc1ccc(-c2nnc3sc(-c4[se]c5ncnc(Nc6ccc(Cl)cc6)c5c4C)nn23)cc1	6.25 (≈ 11.3 µM)	6.25 (≈ 11.3 µM)	21.09 (≈ 38.1 µM)	12.75 (≈ 23.1 µM)	19.82 (≈ 35.8 µM)	25	12.5	12.5	25
COc1ccc(-c2nnc3sc(-c4[se]c5ncnc(Nc6ccc(F)c(Cl)c6)c5c4C)nn23)cc1	3.12 (≈ 5.47 µM)	3.12 (≈ 5.47 µM)	17.08 (≈ 29.9 µM)	10.41 (≈ 18.2 µM)	12.74 (≈ 22.3 µM)	3.12	6.25	6.25	6.25
Cc1ccc(-c2nnc3sc(-c4[se]c5ncnc(Nc6ccc(Cl)cc6)c5c4C)nn23)cc1	> 100	50 (≈ 93.1 µM)	19.14 (≈ 35.6 µM)	13.31 (≈ 24.8 µM)	21.64 (≈ 40.3 µM)	50	50	25	25
